Measured values as given in ChEMBL document CHEMBL4184148 (Bioorg Med Chem Lett, 2017).

Columns and labels:
[1] = tested on: HeLa; experiment: Cytotoxicity against human HeLa cells assessed as reduction in cell viability after 72 hrs by CellTiter-Glo assay; type: functional, cell-based
How it was run: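 Cells were treated across a dose-response range for 72 h, and viability was read by CellTiter-Glo luminescence. Measurements were made in triplicate and reported with standard error.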

[2] = tested on: Tyrosine-protein kinase ABL1 (Homo sapiens), P00519 [E255K]; experiment: Binding affinity to human phosphorylated ABL1 E255K mutant (S229 to K512 residues) expressed in HEK293 cells at 1 uM by Kinomescan method relative to control; type: cell-based
[3] = tested on: Serine/threonine-protein kinase B-raf (Homo sapiens), P15056 [V600E]; experiment: Binding affinity to human partial length BRAF V600E mutant (S429 to E741 residues) expressed in HEK293 cells at 1 uM by Kinomescan method relative to control; type: cell-based
[4] = target: Cyclin-dependent kinase 11B (Homo sapiens) (UniProt P21127); experiment: Binding affinity to wild-type human partial length CDC2L1 (P353 to G692 residues) expressed in Escherichia coli BL21 at 1 uM by Kinomescan method relative to control
[5] = target: Cyclin-dependent kinase 13 (Homo sapiens) (UniProt Q14004); experiment: Binding affinity to wild-type human partial length CDC2L5 (H675 to S1054 residues) expressed in HEK293 cells at 1 uM by Kinomescan method relative to control; type: cell-based
[6] = target: Serine/threonine-protein kinase Chk1 (Homo sapiens) (UniProt O14757); experiment: Binding affinity to wild-type human partial length CHEK1 (M1 to G289 residues) expressed in Escherichia coli BL21 at 1 uM by Kinomescan method relative to control
[7] = target: Epithelial discoidin domain-containing receptor 1 (Homo sapiens) (UniProt Q08345); experiment: Binding affinity to wild-type human partial length DDR1 (R565 to V876 residues) expressed in Escherichia coli BL21 at 1 uM by Kinomescan method relative to control
[8] = target: Serine/threonine-protein kinase MRCK gamma (Homo sapiens) (UniProt Q6DT37); experiment: Binding affinity to wild-type human partial length DMPK2 (S46 to S408 residues) expressed in Escherichia coli BL21 at 1 uM by Kinomescan method relative to control
Sequence of Serine/threonine-protein kinase MRCK gamma (Homo sapiens) (Q6DT37 whole entry, the tested form may be a part): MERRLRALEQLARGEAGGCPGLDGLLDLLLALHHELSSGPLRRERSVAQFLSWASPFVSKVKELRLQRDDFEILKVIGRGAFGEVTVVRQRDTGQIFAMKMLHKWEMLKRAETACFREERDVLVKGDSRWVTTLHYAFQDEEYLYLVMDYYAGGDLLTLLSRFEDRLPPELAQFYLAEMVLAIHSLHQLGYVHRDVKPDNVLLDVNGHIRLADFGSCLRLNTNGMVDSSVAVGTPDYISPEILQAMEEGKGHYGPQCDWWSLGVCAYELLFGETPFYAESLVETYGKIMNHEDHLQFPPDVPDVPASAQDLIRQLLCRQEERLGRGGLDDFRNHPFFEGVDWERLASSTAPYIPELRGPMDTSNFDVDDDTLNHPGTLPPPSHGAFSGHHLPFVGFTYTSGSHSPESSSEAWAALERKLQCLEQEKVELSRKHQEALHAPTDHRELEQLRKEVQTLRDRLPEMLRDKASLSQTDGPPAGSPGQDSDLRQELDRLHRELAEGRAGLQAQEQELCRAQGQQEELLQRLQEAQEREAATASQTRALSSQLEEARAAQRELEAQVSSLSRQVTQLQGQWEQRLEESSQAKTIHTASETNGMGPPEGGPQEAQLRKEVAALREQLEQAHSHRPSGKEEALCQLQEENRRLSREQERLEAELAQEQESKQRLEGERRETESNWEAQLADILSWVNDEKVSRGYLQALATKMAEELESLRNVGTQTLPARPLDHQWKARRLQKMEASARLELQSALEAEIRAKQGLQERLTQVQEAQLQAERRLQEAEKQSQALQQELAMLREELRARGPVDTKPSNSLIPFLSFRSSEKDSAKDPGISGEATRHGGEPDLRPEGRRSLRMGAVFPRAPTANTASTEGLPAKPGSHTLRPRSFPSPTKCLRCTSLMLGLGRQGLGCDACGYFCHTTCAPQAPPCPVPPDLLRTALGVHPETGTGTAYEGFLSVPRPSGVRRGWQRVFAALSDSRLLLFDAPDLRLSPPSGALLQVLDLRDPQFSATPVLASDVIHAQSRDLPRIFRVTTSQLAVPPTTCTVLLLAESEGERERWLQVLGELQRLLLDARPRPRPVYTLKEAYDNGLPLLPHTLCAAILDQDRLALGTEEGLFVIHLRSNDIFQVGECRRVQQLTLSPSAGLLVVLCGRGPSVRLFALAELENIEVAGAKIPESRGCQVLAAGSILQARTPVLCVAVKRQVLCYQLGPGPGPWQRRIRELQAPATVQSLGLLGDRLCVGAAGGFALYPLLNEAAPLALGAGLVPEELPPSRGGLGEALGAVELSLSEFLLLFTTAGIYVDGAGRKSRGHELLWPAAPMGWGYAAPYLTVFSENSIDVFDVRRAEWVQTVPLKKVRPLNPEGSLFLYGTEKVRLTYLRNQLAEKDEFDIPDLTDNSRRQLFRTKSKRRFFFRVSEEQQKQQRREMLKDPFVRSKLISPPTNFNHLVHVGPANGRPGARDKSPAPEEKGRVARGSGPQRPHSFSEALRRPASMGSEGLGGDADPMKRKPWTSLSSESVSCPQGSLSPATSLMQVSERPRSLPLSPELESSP

[9] = target: Epidermal growth factor receptor (Homo sapiens) (UniProt P00533); experiment: Binding affinity to human partial length EGFR E746-A750del mutant expressed in Escherichia coli BL21 at 1 uM by Kinomescan method relative to control
[10] = target: Mitogen-activated protein kinase 3 (Homo sapiens) (UniProt P27361); experiment: Binding affinity to wild-type human full length ERK1 (M1 to P379 residues) expressed in Escherichia coli BL21 at 1 uM by Kinomescan method relative to control
Sequence of Mitogen-activated protein kinase 3 (Homo sapiens) (P27361 whole entry, the tested form may be a part): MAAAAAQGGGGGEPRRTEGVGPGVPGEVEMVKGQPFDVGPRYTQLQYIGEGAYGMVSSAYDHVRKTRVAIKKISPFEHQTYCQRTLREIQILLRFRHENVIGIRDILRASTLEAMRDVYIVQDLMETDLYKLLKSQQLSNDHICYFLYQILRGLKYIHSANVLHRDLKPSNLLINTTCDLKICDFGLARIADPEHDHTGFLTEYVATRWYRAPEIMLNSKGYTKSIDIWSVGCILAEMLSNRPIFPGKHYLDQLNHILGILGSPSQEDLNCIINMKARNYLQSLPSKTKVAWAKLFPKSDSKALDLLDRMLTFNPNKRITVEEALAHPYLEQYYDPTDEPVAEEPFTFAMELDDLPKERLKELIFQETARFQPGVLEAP
How it was run: (§1)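 Run as one kinome-wide competition binding panel with each compound at a single fixed concentration. Results were plotted as a kinome-wide selectivity map.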

[11] = target: Mitogen-activated protein kinase 7 (Homo sapiens) (UniProt Q13164); experiment: Binding affinity to wild-type human partial length ERK5 (M1 to A409 residues) expressed in Escherichia coli BL21 at 1 uM by Kinomescan method relative to control
[12] = target: Tyrosine-protein kinase JAK2 (Homo sapiens) (UniProt O60674); experiment: Binding affinity to wild-type human partial length JAK2 JH1 catalytic domain (A829 to G1132 residues) expressed in HEK293 cells at 1 uM by Kinomescan method relative to control; type: cell-based
[13] = tested on: Mast/stem cell growth factor receptor Kit (Homo sapiens), P10721 [A829P]; experiment: Binding affinity to human partial length KIT A829P mutant (I571 to D952 residues) expressed in HEK293 cells at 1 uM by Kinomescan method relative to control; type: cell-based
[14] = target: Mitogen-activated protein kinase kinase kinase kinase 5 (Homo sapiens) (UniProt Q9Y4K4); experiment: Binding affinity to wild-type human partial length MAP4K5 (M1 to P297 residues) expressed in Escherichia coli BL21 at 1 uM by Kinomescan method relative to control
[15] = target: Serine/threonine-protein kinase MRCK alpha (Homo sapiens) (UniProt Q5VT25); experiment: Binding affinity to wild-type human partial length MRCKA (L57 to V418 residues) expressed in Escherichia coli BL21 at 1 uM by Kinomescan method relative to control
Sequence of Serine/threonine-protein kinase MRCK alpha (Homo sapiens) (Q5VT25 whole entry, the tested form may be a part): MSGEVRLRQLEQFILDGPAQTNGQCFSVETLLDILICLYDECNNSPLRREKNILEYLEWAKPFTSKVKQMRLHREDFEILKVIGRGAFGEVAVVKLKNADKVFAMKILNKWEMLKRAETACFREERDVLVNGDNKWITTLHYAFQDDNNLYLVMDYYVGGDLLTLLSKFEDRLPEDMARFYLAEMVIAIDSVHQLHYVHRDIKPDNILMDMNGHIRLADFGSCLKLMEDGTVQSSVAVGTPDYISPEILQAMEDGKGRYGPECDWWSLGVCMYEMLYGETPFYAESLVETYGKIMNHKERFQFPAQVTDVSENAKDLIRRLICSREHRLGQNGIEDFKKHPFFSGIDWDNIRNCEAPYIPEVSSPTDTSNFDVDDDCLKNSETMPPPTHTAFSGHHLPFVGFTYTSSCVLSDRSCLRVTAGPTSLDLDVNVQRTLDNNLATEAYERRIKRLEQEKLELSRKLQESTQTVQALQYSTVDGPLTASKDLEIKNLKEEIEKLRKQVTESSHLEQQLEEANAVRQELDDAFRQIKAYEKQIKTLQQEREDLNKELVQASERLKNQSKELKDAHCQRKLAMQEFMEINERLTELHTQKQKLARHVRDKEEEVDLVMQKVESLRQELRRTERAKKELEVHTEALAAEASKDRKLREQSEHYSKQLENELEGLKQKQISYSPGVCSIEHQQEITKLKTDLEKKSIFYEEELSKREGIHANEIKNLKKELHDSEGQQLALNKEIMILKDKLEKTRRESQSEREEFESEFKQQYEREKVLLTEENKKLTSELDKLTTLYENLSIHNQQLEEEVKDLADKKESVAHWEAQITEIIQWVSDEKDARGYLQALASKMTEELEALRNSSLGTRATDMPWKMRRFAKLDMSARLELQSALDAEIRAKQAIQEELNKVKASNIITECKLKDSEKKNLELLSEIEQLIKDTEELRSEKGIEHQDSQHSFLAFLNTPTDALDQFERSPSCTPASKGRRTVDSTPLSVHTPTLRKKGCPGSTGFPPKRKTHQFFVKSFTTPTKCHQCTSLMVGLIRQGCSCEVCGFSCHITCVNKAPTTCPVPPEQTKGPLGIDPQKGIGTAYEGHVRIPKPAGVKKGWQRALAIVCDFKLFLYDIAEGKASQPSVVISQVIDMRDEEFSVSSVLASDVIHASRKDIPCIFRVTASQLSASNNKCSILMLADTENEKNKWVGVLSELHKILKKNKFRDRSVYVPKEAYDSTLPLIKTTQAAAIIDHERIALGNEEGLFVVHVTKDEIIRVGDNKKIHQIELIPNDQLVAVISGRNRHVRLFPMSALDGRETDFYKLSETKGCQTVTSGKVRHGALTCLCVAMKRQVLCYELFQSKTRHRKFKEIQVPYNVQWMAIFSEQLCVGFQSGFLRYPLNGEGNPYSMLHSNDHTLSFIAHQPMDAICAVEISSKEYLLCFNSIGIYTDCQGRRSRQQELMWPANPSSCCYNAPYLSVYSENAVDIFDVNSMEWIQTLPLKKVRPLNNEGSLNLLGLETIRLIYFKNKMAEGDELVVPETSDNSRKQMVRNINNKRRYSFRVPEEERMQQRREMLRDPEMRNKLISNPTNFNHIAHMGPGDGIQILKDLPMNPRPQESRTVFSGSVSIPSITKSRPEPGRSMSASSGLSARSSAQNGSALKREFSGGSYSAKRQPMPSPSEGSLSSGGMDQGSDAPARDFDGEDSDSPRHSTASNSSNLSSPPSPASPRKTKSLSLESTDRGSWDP

[16] = target: Serine/threonine-protein kinase 4 (Homo sapiens) (UniProt Q13043); experiment: Binding affinity to wild-type human full length MST1 (M1 to F487 residues) expressed in Escherichia coli BL21 at 1 uM by Kinomescan method relative to control; how it was run: as §1
[17] = target: Phosphatidylinositol 4,5-bisphosphate 3-kinase catalytic subunit delta isoform (Homo sapiens) (UniProt O00329); experiment: Binding affinity to wild-type human partial length PIK3CD (R108 to Q1044 residues) expressed in HEK293 cells at 1 uM by Kinomescan method relative to control; type: cell-based
[18] = target: Serine/threonine-protein kinase D1 (Homo sapiens) (UniProt Q15139); experiment: Binding affinity to wild-type human partial length PRKD1 (G551 to E870 residues) expressed in Escherichia coli BL21 at 1 uM by Kinomescan method relative to control
[19] = target: Serine/threonine-protein kinase PRP4 homolog (Homo sapiens) (UniProt Q13523); experiment: Binding affinity to wild-type human partial length PRP4 (D657 to I1007 residues) expressed in Escherichia coli BL21 at 1 uM by Kinomescan method relative to control
[20] = tested on: Proto-oncogene tyrosine-protein kinase receptor Ret (Homo sapiens), P07949 [V804L]; experiment: Binding affinity to human partial length RET V804L mutant (E713 to D1014 residues) expressed in Escherichia coli BL21 at 1 uM by Kinomescan method relative to control
[21] = target: Serine/threonine-protein kinase RIO2 (Homo sapiens) (UniProt Q9BVS4); experiment: Binding affinity to wild-type human partial length RIOK2 (M1 to D313 residues) expressed in HEK293 cells at 1 uM by Kinomescan method relative to control; type: cell-based
[22] = target: Dual serine/threonine and tyrosine protein kinase (Homo sapiens) (UniProt Q6XUX3); experiment: Binding affinity to wild-type human full length RIPK5 (M1 to T929 residues) expressed in HEK293 cells at 1 uM by Kinomescan method relative to control; type: cell-based
Sequence of Dual serine/threonine and tyrosine protein kinase (Homo sapiens) (Q6XUX3 whole entry, the tested form may be a part): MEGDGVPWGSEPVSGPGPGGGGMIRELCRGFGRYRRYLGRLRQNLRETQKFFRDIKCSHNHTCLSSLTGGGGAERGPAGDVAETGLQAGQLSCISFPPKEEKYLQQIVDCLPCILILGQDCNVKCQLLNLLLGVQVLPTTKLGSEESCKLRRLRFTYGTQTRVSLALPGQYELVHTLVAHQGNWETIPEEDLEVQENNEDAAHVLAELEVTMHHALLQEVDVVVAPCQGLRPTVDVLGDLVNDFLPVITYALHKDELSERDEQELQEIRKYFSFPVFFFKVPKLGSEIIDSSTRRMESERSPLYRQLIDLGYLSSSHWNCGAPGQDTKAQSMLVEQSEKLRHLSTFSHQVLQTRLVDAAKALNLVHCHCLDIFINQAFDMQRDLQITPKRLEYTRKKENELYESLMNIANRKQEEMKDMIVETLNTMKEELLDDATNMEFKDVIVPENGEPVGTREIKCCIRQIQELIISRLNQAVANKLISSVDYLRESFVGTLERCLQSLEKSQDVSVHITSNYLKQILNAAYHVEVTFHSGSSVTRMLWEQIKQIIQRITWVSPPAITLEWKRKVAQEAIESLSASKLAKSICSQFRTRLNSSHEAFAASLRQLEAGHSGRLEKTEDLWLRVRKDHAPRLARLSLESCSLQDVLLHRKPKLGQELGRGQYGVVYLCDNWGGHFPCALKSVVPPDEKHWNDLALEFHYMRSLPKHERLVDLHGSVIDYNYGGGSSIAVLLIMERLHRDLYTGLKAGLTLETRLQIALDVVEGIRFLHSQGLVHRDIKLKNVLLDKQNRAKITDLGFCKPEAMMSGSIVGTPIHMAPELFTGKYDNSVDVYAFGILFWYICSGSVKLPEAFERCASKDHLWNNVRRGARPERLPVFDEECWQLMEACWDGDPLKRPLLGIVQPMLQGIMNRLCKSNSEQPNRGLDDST

[23] = target: Serine/threonine-protein kinase SIK1 (Homo sapiens) (UniProt P57059); experiment: Binding affinity to wild-type human partial length SIK (M1 to Y304 residues) expressed in Escherichia coli BL21 at 1 uM by Kinomescan method relative to control
[24] = target: Testis-specific serine/threonine-protein kinase 1 (Homo sapiens) (UniProt Q9BXA7); experiment: Binding affinity to wild-type human full length TSSK1B (M1 to Q367 residues) expressed in Escherichia coli BL21 at 1 uM by Kinomescan method relative to control
Sequence of Testis-specific serine/threonine-protein kinase 1 (Homo sapiens) (Q9BXA7 whole entry, the tested form may be a part): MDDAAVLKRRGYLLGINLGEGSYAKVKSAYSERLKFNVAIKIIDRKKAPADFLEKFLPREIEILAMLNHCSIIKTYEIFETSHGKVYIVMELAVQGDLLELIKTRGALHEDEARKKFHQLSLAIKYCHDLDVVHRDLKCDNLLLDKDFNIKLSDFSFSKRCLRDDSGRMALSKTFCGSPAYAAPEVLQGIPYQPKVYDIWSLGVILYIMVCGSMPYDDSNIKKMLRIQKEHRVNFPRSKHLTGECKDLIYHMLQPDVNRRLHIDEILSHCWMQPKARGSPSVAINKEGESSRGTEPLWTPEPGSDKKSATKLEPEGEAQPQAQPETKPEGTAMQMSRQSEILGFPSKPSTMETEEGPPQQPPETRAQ
How it was run: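 Kinome-wide competition binding panel run by an outside provider, with each compound tested at a single concentration. Activity is read against the kinase panel.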

[25] = target: Vascular endothelial growth factor receptor 2 (Homo sapiens) (UniProt P35968); experiment: Binding affinity to wild-type human partial length VEGFR2 (R787 to P1253 residues) expressed in HEK293 cells at 1 uM by Kinomescan method relative to control; type: cell-based

| Compound | IC50 [1] | Activity [2] | Activity [3] | Activity [4] | Activity [5] | Activity [6] | Activity [7] | Activity [8] | Activity [9] | Activity [10] | Activity [11] | Activity [12] | Activity [13] | Activity [14] | Activity [15] | Activity [16] | Activity [17] | Activity [18] | Activity [19] | Activity [20] | other results |
| --- | --- | --- | --- | --- | --- | --- | --- | --- | --- | --- | --- | --- | --- | --- | --- | --- | --- | --- | --- | --- | --- |
| C=CC(=O)Nc1ccc(C(=O)Nc2ccc(Nc3ncc4c(n3)N(C)c3ccc(C)cc3C(=O)N4C)cc2)cc1 | < 1 nM | 77% | 94% | 97% | 99% | 100% | 92% | 100% | 100% | 100% | 86% | 100% | 99% | 100% | 94% | 45% | 55% | 93% | 99% | 84% | Activity [21]: 93%; Activity [22]: 96%; Activity [23]: 95%; Activity [24]: 100%; Activity [25]: 88% |
| CCC(=O)Nc1ccc(C(=O)Nc2ccc(Nc3ncc4c(n3)N(C)c3ccc(C)cc3C(=O)N4C)cc2)cc1 | < 1 nM | 60% | 100% | 100% | 100% | 87% | 86% | 77% | 91% | 95% | 97% | 70% | 54% | 100% | 100% | 83% | 75% | 97% | 100% | 63% | Activity [21]: 58%; Activity [22]: 68%; Activity [23]: 81%; Activity [24]: 89%; Activity [25]: 76% |
